A short description of assay [1]: Growth inhibition of LXFL529L cells by sulforhodamine B assay, incubation time 3 days and IC50 was calculated survival of treated cells over control cells X 100[T/C%]. It is filed as functional. The note with it: Homo sapiens, LXFL 529L, 72 h. In short, it runs like this: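 LXFL529L cells grown in RPMI 1640 with extra glutamine (300 mg/L), 1% penicillin/streptomycin and 10% newborn calf serum at 37 °C, 5% CO₂, mycoplasma-free. Seeded, grown 24 h, then exposed continuously to drug for 3 d. Sulforhodamine B read-out expressed as % T/C of controls. IC50 from mean ± SEM of two separate assays, each in quadruplicate.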

The next assay has as its target Phosphodiesterase 4 (Homo sapiens, UniProt P27815+Q08499+Q07343+Q08493). The assay can be described thus: Inhibition of cAMP hydrolysis by inhibiting phosphodiesterases (PDE4), isolated from tumor tissue of human large cell lung tumor xenograft LXFL-529, grown in nude mice. The class given is protein assay. In general terms: In xenograft studies the graft and the host belong to different species.

As for `OCCNc1nc(N2CCCC2)c2nc(Cl)c(NCc3ccccc3)nc2n1`, the IC50 – broadly, the point on the concentration scale where inhibition reaches its midpoint – was 15.2 µM in assay [1] and 2.8 µM at Phosphodiesterase 4.

Turning to `CN(C)c1nc(N2CCNCC2)nc2nc(NCc3ccccc3)c(Cl)nc12`, the results for the IC50 (in assay [1]; against Phosphodiesterase 4) were 5.9 µM and 0.3 µM, respectively.

In the case of `CN(C)c1nc2nc(N3CCNCC3)nc(N(C)C)c2nc1Cl`, the figures for the IC50 (in assay [1]; at Phosphodiesterase 4) were > 20 µM and 1.2 µM, respectively.

Consider `c1ccc(CNc2cnc3c(N4CCCC4)nc(N4CCNCC4)nc3n2)cc1`, for which the IC50 in assay [1] is 7.3 µM; at Phosphodiesterase 4 it was 0.36 µM.

As for `Clc1nc2c(N3CCCC3)nc(N3CCNCC3)nc2nc1NCc1ccccc1`, the values for the IC50 (in assay [1]; on Phosphodiesterase 4) were 2.3 µM and 0.016 µM, respectively.

As for `CC(=O)N1CCN(c2nc(N3CCCC3)c3nc(Cl)c(NCc4ccccc4)nc3n2)CC1`, the values for the IC50 (in assay [1]; on Phosphodiesterase 4) were 13 µM and 5.9 µM, respectively.

Regarding `Clc1nc2c(N3CCCC3)nc(N3CCOCC3)nc2nc1NCc1ccccc1`, the IC50 in assay [1] was > 20 µM; against Phosphodiesterase 4, 2.5 µM.

Regarding `Clc1nc2c(NCc3ccccc3)nc(N3CCNCC3)nc2nc1N1CCCC1`, the IC50 in assay [1] is 4 µM; at Phosphodiesterase 4, 0.083 µM.

As for `CN1CCN(c2nc(N3CCCC3)c3nc(Cl)c(NCc4ccccc4)nc3n2)CC1`, the IC50 in assay [1] was 6.5 µM; against Phosphodiesterase 4, 3.1 µM.

For the compound `Clc1nc2c(N3CCCC3)nc(N3CCNCC3)nc2nc1N1CCCC1`, the IC50 in assay [1] is 3.1 µM; at Phosphodiesterase 4 it was 0.059 µM.

For the compound `CN(C)c1nc(N2CCCC2)c2nc(Cl)c(NCc3ccccc3)nc2n1`, the 50% inhibitory concentration (IC50) in assay [1] is 11.8 µM; at Phosphodiesterase 4, 1.8 µM.

As for `NCCNc1nc(N2CCCC2)c2nc(Cl)c(NCc3ccccc3)nc2n1`, the half-maximal inhibitory concentration (IC50) in assay [1] was 3.2 µM; against Phosphodiesterase 4, 3.7 µM.

Turning to `CN(C)c1nc2c(N3CCCC3)nc(Cl)nc2nc1NCc1ccccc1`, the IC50 was > 20 µM in assay [1] and 0.65 µM at Phosphodiesterase 4.

With `O=C1CN(c2nc(N3CCCC3)c3nc(Cl)c(NCc4ccccc4)nc3n2)CCN1`, the IC50 in assay [1] was 9.5 µM; against Phosphodiesterase 4, 4.2 µM.

`CN(C)c1nc2nc(N3CCNCC3)nc(N3CCCC3)c2nc1Cl`: the figures for the IC50 (in assay [1]; on Phosphodiesterase 4) were 5.8 µM and 0.046 µM, respectively.

The record behind these values is ChEMBL document CHEMBL1131190, “Synthesis of 7-benzylamino-6-chloro-2-piperazino-4-pyrrolidinopteridine and novel derivatives free of positional isomers. Potent inhibitors of cAMP-specific phosphodiesterase and of malignant tumor cell growth” (J Med Chem, 1998).
